Measurements as given in ChEMBL document CHEMBL1154719, “Click chemistry: studies on the synthesis of novel fluorous tagged triazol-4-yl substituted quinazoline derivatives and their biological evaluation--theoretical and experimental validation” (2010).
≈ marks a conversion by molar mass, not a printed value.

Assays:
Type in all cases: functional
Rhizopus arrhizus [1] = test: Antifungal activity against Rhizopus oryzae MTCC 262 at 50 ug/ml after 48 hrs by agar cup diffusion method; settings: MTCC 262, 48 h, read-out: DIZ
In short: (§1)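 Amphotericin-B reference at 50 per ml in the agar cup assay on potato dextrose agar. Plates were spread with 0.5 ml of a week-old fungal culture, incubated at 28 °C for 48 h, and inhibition zone diameter was read in mm. Acetone served as the negative control.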

Aspergillus flavus [2] = test: Antifungal activity against Aspergillus flavus MTCC 277 at 50 ug/ml after 48 hrs by agar cup diffusion method; settings: MTCC 277, 48 h, read-out: DIZ; in short: as §1
Diutina rugosa [3] = test: Antifungal activity against Candida rugosa NCIM 3462 at 50 ug/ml after 48 hrs by agar cup diffusion method; settings: NCIM 3462, 48 h, read-out: DIZ; in short: as §1
Candida albicans [4] = test: Antifungal activity against Candida albicans MTCC 227 at 50 ug/ml after 48 hrs by agar cup diffusion method; settings: MTCC 227, 48 h, read-out: DIZ; in short: as §1
Aspergillus niger [5] = test: Antifungal activity against Aspergillus niger MTCC 1344 at 50 ug/ml after 48 hrs by agar cup diffusion method; settings: MTCC 1344, 48 h, read-out: DIZ
In short: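 Agar cup diffusion on potato dextrose agar plates. 0.5 ml of a week-old A. niger culture spread over the solidified agar, then test solutions added to cups. Acetone served as negative control and amphotericin-B as positive control. Plates kept at 28 °C for 48 h. Read-out was inhibition zone diameter in mm.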

Saccharomyces cerevisiae [6] = test: Antifungal activity against Saccharomyces cerevisiae MTCC 36 at 50 ug/ml after 48 hrs by agar cup diffusion method; settings: MTCC 36, 48 h, read-out: DIZ; in short: as §1
Aspergillus flavus [7] = test: Antifungal activity against Aspergillus flavus MTCC 277 at 100 ug/ml after 48 hrs by agar cup diffusion method; settings: MTCC 277, 48 h, read-out: DIZ
In short: (§2)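 Agar cup diffusion on autoclaved potato dextrose agar plates. Each plate was spread with 0.5 ml of a week-old culture, and test solutions at 30 and 100 per ml were added to cups. Plates were held at 28 °C for 48 h, and inhibition zone diameters were read in mm. Acetone served as the solvent control and amphotericin-B as the reference.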

Pseudomonas aeruginosa = test: Antibacterial activity against Pseudomonas aeruginosa MTCC 741 by broth dilution method
In short: (§3)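 MIC by broth dilution in nutrient broth. Test bacteria were kept on nutrient agar slants and subcultured in Petri dishes before testing.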

Aspergillus flavus [8] = test: Antifungal activity against Aspergillus flavus MTCC 277 at 30 ug/ml after 48 hrs by agar cup diffusion method; settings: MTCC 277, 48 h, read-out: DIZ; in short: as §2
Diutina rugosa [9] = test: Antifungal activity against Candida rugosa NCIM 3462 at 100 ug/ml after 48 hrs by agar cup diffusion method; settings: NCIM 3462, 48 h, read-out: DIZ; in short: as §2
Aspergillus niger [10] = test: Antifungal activity against Aspergillus niger MTCC 1344 at 30 ug/ml after 48 hrs by agar cup diffusion method; settings: MTCC 1344, 48 h, read-out: DIZ; in short: as §2
Escherichia coli = test: Antibacterial activity against Escherichia coli MTCC 443 by broth dilution method; in short: as §3
Candida albicans [11] = test: Antifungal activity against Candida albicans MTCC 227 at 30 ug/ml after 48 hrs by agar cup diffusion method; settings: MTCC 227, 48 h, read-out: DIZ; in short: as §2
Bacillus subtilis = test: Antibacterial activity against Bacillus subtilis MTCC 441 by broth dilution method; in short: as §3
Rhizopus arrhizus [12] = test: Antifungal activity against Rhizopus oryzae MTCC 262 at 30 ug/ml after 48 hrs by agar cup diffusion method; settings: MTCC 262, 48 h, read-out: DIZ; in short: as §2
Saccharomyces cerevisiae [13] = test: Antifungal activity against Saccharomyces cerevisiae MTCC 36 at 100 ug/ml after 48 hrs by agar cup diffusion method; settings: MTCC 36, 48 h, read-out: DIZ; in short: as §2
Aspergillus niger [14] = test: Antifungal activity against Aspergillus niger MTCC 1344 at 100 ug/ml after 48 hrs by agar cup diffusion method; settings: MTCC 1344, 48 h, read-out: DIZ; in short: as §2
Saccharomyces cerevisiae [15] = test: Antifungal activity against Saccharomyces cerevisiae MTCC 36 at 30 ug/ml after 48 hrs by agar cup diffusion method; settings: MTCC 36, 48 h, read-out: DIZ; in short: as §2
[16] = test system: Staphylococcus epidermidis; test: Antibacterial activity against Staphylococcus epidermidis MTCC 435 by broth dilution method; in short: as §3
Candida albicans [17] = test: Antifungal activity against Candida albicans MTCC 227 at 100 ug/ml after 48 hrs by agar cup diffusion method; settings: MTCC 227, 48 h, read-out: DIZ; in short: as §2
Staphylococcus aureus = test: Antibacterial activity against Staphylococcus aureus MTCC 96 by broth dilution method; in short: as §3
Diutina rugosa [18] = test: Antifungal activity against Candida rugosa NCIM 3462 at 30 ug/ml after 48 hrs by agar cup diffusion method; settings: NCIM 3462, 48 h, read-out: DIZ; in short: as §2
Rhizopus arrhizus [19] = test: Antifungal activity against Rhizopus oryzae MTCC 262 at 100 ug/ml after 48 hrs by agar cup diffusion method; settings: MTCC 262, 48 h, read-out: DIZ; in short: as §2

| Structure (SMILES) | MIC (Pseudomonas aeruginosa) [µg/mL] | MIC (Escherichia coli) [µg/mL] | MIC (Bacillus subtilis) [µg/mL] | MIC [16] [µg/mL] | MIC (Staphylococcus aureus) [µg/mL] | zone of inhibition at 100 µg/mL (Aspergillus flavus [7]) [mm] | zone of inhibition at 100 µg/mL (Diutina rugosa [9]) [mm] | zone of inhibition at 30 µg/mL (Aspergillus niger [10]) [mm] | zone of inhibition at 30 µg/mL (Candida albicans [11]) [mm] | zone of inhibition at 100 µg/mL (Saccharomyces cerevisiae [13]) [mm] | zone of inhibition at 100 µg/mL (Aspergillus niger [14]) [mm] | zone of inhibition at 100 µg/mL (Candida albicans [17]) [mm] | zone of inhibition at 100 µg/mL (Rhizopus arrhizus [19]) [mm] | also measured |
| --- | --- | --- | --- | --- | --- | --- | --- | --- | --- | --- | --- | --- | --- | --- |
| C[C@@H]1[C@H](O)[C@@H](C)/C=C/C=C/C=C/C=C/C=C/C=C/C=C/[C@H](O[C@@H]2O[C@H](C)[C@@H](O)[C@H](N)[C@@H]2O)C[C@@H]2O[C@](O)(C[C@@H](O)C[C@@H](O)[C@H](O)CC[C@@H](O)C[C@@H](O)CC(=O)O[C@H]1C)C[C@H](O)[C@H]2C(=O)O [AMPHOTERICIN B] | – | – | – | – | – | – | – | – | – | – | – | – | – | zone of inhibition at 50 µg/mL (Rhizopus arrhizus [1]): 24 mm; zone of inhibition at 50 µg/mL (Aspergillus flavus [2]): 25 mm; zone of inhibition at 50 µg/mL (Diutina rugosa [3]): 22 mm; zone of inhibition at 50 µg/mL (Candida albicans [4]): 23.5 mm; zone of inhibition at 50 µg/mL (Aspergillus niger [5]): 25 mm; zone of inhibition at 50 µg/mL (Saccharomyces cerevisiae [6]): 22 mm |
| C#CCn1c(-c2ccccc2)nc2ccccc2c1=O | 37.5 (≈ 144 µM) | 75 (≈ 288 µM) | 37.5 (≈ 144 µM) | 37.5 (≈ 144 µM) | 37.5 (≈ 144 µM) | 12 | 12 | 7 | 7 | 12 | 10 | 10 | 12 | zone of inhibition at 30 µg/mL (Aspergillus flavus [8]): 9 mm; zone of inhibition at 30 µg/mL (Rhizopus arrhizus [12]): 8 mm; zone of inhibition at 30 µg/mL (Saccharomyces cerevisiae [15]): 9 mm; zone of inhibition at 30 µg/mL (Diutina rugosa [18]): 8 mm |
| FC(F)(F)C(F)(F)C(F)(F)C(F)(F)C(F)(F)C(F)(F)C(F)(F)C(F)(F)CCn1nncc1COc1nc(-c2ccccc2)nc2ccccc12 | 37.5 (≈ 50 µM) | 75 (≈ 100 µM) | 37.5 (≈ 50 µM) | 9.38 (≈ 12.5 µM) | 9.38 (≈ 12.5 µM) | 9 | 12 | 8 | 8 | 9 | 12 | 12 | 12 | – |
| C#CCOc1nc(-c2ccccc2)nc2ccccc12 | 150 (≈ 576 µM) | 150 (≈ 576 µM) | 150 (≈ 576 µM) | 150 (≈ 576 µM) | 150 (≈ 576 µM) | – | – | 7 | 7 | – | 10 | 10 | – | – |

Now from value to molecule, other results behind:

| MIC (Pseudomonas aeruginosa) [µg/mL] | MIC (Escherichia coli) [µg/mL] | MIC (Bacillus subtilis) [µg/mL] | MIC [16] [µg/mL] | MIC (Staphylococcus aureus) [µg/mL] | Structure (SMILES) | zone of inhibition at 100 µg/mL (Aspergillus flavus [7]) [mm] | zone of inhibition at 100 µg/mL (Diutina rugosa [9]) [mm] | zone of inhibition at 30 µg/mL (Aspergillus niger [10]) [mm] | zone of inhibition at 30 µg/mL (Candida albicans [11]) [mm] | zone of inhibition at 100 µg/mL (Saccharomyces cerevisiae [13]) [mm] | zone of inhibition at 100 µg/mL (Aspergillus niger [14]) [mm] | zone of inhibition at 100 µg/mL (Candida albicans [17]) [mm] | zone of inhibition at 100 µg/mL (Rhizopus arrhizus [19]) [mm] | also measured |
| --- | --- | --- | --- | --- | --- | --- | --- | --- | --- | --- | --- | --- | --- | --- |
| 75 (≈ 100 µM) | 15 (≈ 20 µM) | 150 (≈ 200 µM) | 75 (≈ 100 µM) | 75 (≈ 100 µM) | O=c1c2ccccc2nc(-c2ccccc2)n1Cc1cn(CCC(F)(F)C(F)(F)C(F)(F)C(F)(F)C(F)(F)C(F)(F)C(F)(F)C(F)(F)F)nn1 | 9 | 10 | – | – | 9 | 9 | 9 | 10 | – |
| 75 (≈ 117 µM) | 75 (≈ 117 µM) | 150 (≈ 234 µM) | 150 (≈ 234 µM) | 150 (≈ 234 µM) | O=c1c2ccccc2nc(C(F)(F)F)n1Cc1cn(CCC(F)(F)C(F)(F)C(F)(F)C(F)(F)C(F)(F)C(F)(F)F)nn1 | 12 | 13 | – | – | 12 | 9 | 9 | 13 | zone of inhibition at 30 µg/mL (Aspergillus flavus [8]): 9 mm; zone of inhibition at 30 µg/mL (Rhizopus arrhizus [12]): 8 mm; zone of inhibition at 30 µg/mL (Saccharomyces cerevisiae [15]): 9 mm; zone of inhibition at 30 µg/mL (Diutina rugosa [18]): 8 mm |
| 75 (≈ 101 µM) | 75 (≈ 101 µM) | 75 (≈ 101 µM) | 75 (≈ 101 µM) | 75 (≈ 101 µM) | O=c1c2ccccc2nc(C(F)(F)F)n1Cc1cn(CCC(F)(F)C(F)(F)C(F)(F)C(F)(F)C(F)(F)C(F)(F)C(F)(F)C(F)(F)F)nn1 | 9 | – | 7 | 7 | 9 | 9 | 9 | – | – |
| 37.5 (≈ 58.5 µM) | 75 (≈ 117 µM) | 18.8 (≈ 29.2 µM) | 9.38 (≈ 14.6 µM) | 9.38 (≈ 14.6 µM) | FC(F)(F)c1nc(OCc2cn(CCC(F)(F)C(F)(F)C(F)(F)C(F)(F)C(F)(F)C(F)(F)F)nn2)c2ccccc2n1 | 9 | 9 | 8 | 8 | 9 | 12 | 12 | 9 | – |
